Compound activity as filed in PubChem.
JNK3 blocker – JNK3 kinase activity inhibitors, primary screen, biochemical, human, purified enzyme; HTS; 60,000 tested, 0.61% active; inhibition, % at 8 µM; Mitogen-activated protein kinase 10 (Homo sapiens), P53779; in the data active means inhibition above about 17%
S1P3 agonist – human S1P3 receptor agonists, primary screen, cell-based, primary and confirmation, NFAT-BLA reporter; Sphingosine 1-phosphate receptor 3 (Homo sapiens), Q99500; 60,000 tested, 0.1% active; activation, % at 4.5 µM; S1P3 NFAT-BLA reporter cells, agonism, FRET ratio; relative to 1 µM S1P, basal subtracted;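 active means activation above the screen-wide mean plus 3 SD, cut at about 4.5% in these data, passing the limit was not always enough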
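Assay system: stable CHO line with human S1P3, Gα16, NFAT-BLA reporter; Detection: FRET β-lactamase substrate fluorescence, excitation 405 nm, 460/535 nm emission ratio, background-subtracted; Read-out: percent activation versus median 1 µM S1P response, basal-subtracted, per plate; Incubation: cells plated overnight, compound 4 h 37 °C, substrate 2 h RT.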
S1P1 ag pot – S1P1 agonists and agonism potentiators, primary screen, cell-based, primary and confirmation screens, CRE-bla reporter; Sphingosine 1-phosphate receptor 1 (Homo sapiens), P21453; S1P1 CRE-bla cells, forskolin, beta-lactamase FRET, potentiator mode; S1P1 agonist co-added at EC20, 2 nM; 100% = saturating reference agonist, 0% = basal; activation, % at 9.5 µM; 56,000 tested, 0.57% active; AID 449, 2006;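 active means activation above a cutoff set at the mean activation of all tested compounds plus 3 SD, cut at about 54% in these data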;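 further: forskolin at 4 µM as EC80 and the EC20 agonist is SEW2871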
M1 agonist – M1 muscarinic receptor agonists, primary screen, CHO-M1 cells, Fluo-4 calcium, agonist mode; Fluo-4 calcium fluorescence; hits give high values; 64,000 tested, 3% active; Muscarinic acetylcholine receptor M1; B-score at 10 µM; AID 626, 2007;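 active means fluorescence rise, raw or as B-score row- and column-corrected plate score, outside the 99.7% band of its plate's samples, either direction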
Jurkat viability – cytotoxicity toward Jurkat T cells, primary screen, cytotoxicity control, cell-based, Jurkat E6.1, 60K MLSMR library; Jurkat E6.1 viability, ATP luminescence, 48 h; inhibition, % at 4 µM; 56,000 tested, 1.2% active; AID 463, 2006;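 active means inhibition above the mean inhibition of all tested compounds plus 3 SD, cut at about 28% in these data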
M1 antagonist – antagonists of rat M1 muscarinic receptor. AID 628, 2007. 64,000 tested, 3.4% active. Muscarinic acetylcholine receptor M1 (Rattus norvegicus), P08482. CHO-M1 cells, Fluo-4 calcium, ACh EC80 antagonist mode; hits give low values. B-score at 10 µM;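 active means calcium fluorescence response, raw or row-and-column corrected B-score, differing from the plate sample mean either way at a set confidence level, mostly lower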
M1 agonist conf – rat M1 muscarinic receptor agonists, confirmation, CHO-M1 cells, Fluo-4 calcium, duplicate retest; shares compounds with M1 agonist; AID 1488, 2009; Fluo-4 calcium fluorescence, agonist mode; actives lie on both sides; 1,700 tested, 19% active; fluorescence change (max-min) at 10 µM;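 active means fluorescence change differs from the solvent-only DMSO control mean at a set confidence level in both duplicate runs; inconclusive means differs from solvent-only control mean in just one of two runs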;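 further: an EC20 dose of acetylcholine follows compound addition during the same imaging run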
M4 ag counter – agonist activity at rat M4 receptor, confirmation, counter-screen for M1 allosteric modulator project, cell-based, agonist mode; 1,700 tested, 9% active; AID 1741, 2009; CHO M4/Gqi5 cells, Fluo-4 calcium fluorescence; actives lie on both sides; shares compounds with M1 agonist; fluorescence change (max-min) at 10 µM;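 active means fluorescence change differing from the plate's solvent-only control wells at 99.7% confidence in both duplicates, whether higher or lower; inconclusive means differs from solvent controls in only one of two duplicates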
Target sequence (P08485 whole entry, looked up): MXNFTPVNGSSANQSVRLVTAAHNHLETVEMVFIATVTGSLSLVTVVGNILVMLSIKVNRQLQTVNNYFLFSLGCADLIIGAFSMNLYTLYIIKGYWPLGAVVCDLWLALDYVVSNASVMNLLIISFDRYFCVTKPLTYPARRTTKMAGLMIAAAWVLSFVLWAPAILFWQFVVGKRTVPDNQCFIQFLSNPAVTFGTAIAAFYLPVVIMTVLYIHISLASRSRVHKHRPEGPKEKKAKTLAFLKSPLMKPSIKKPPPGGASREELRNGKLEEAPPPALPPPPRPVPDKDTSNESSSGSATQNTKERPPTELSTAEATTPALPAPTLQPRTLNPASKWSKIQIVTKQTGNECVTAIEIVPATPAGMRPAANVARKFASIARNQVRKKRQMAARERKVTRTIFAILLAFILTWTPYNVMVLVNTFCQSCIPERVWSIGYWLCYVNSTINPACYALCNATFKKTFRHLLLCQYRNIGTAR
Large screens that a line does not name were inactive (follow-up assays come after a bar, where shown). Most compounds without a hit are left out; they make up all but 7.4% or so of the library.

O=C(OCCCCN1C(=O)c2ccccc2C1=O)c1n[nH]c2ccccc12	none
O=C(c1cccc(-n2cnnn2)c1)N1CCOCC1	none
CN1CCN(c2nc(-c3cccs3)cc(C(F)(F)F)n2)CC1	M1 agonist 3.1, M1 antagonist -18 (no result: JNK3 blocker, S1P3 agonist, S1P1 ag pot, Jurkat viability) | M1 agonist conf inconclusive | M4 ag counter inconclusive
Cc1cccn2c(=O)c(C=NCc3ccco3)c(Nc3ccc(Cl)cc3)nc12	none
COc1ccccc1NC(=O)c1[nH]c(C)c(C(C)=O)c1C	none
CCOc1ccc(-c2n[nH]c(C)c2Oc2ccc(OC)cc2)c(O)c1	none
COc1cc(/C=c2\s/c(=C(/C#N)C(=O)N3CCCC3)n(-c3ccccc3)c2=O)ccc1O	M1 agonist 48 | M1 agonist conf inactive | M4 ag counter inactive
N#Cc1cc2c(nc1SCc1ccncc1)CCC2	none
O=C(CC(NS(=O)(=O)c1ccc(Cl)cc1)c1ccco1)NCc1ccco1 (stereo not drawn)	M1 agonist -2.9 | M1 agonist conf inconclusive | M4 ag counter inactive
O=C(Nc1cccc2nsnc12)C1CC(=O)N(c2ccccc2)C1 (stereo not drawn)	M1 agonist -2.7 | M1 agonist conf inconclusive | M4 ag counter inconclusive
Cc1nc2ccccc2c(=O)n1/N=C/c1cn(-c2ccccc2)nc1-c1cccs1	M1 agonist 3.5 | M1 agonist conf inconclusive | M4 ag counter inactive
COc1ccc(C)cc1-n1nnnc1SCc1cc(=O)n2cc(C)ccc2n1	M1 agonist 5.22 | M1 agonist conf inactive | M4 ag counter inactive
CCC(C)(C)NC(=O)C(c1ccco1)N(C(=O)Cn1nnc2ccccc21)c1ccc2c(c1)OCO2 (stereo not drawn)	M1 agonist 17 | M1 agonist conf -32 | M4 ag counter inconclusive
CC1(C)CCCN(C(=O)c2coc(=O)c(Br)c2)C1	none
c1cncc(-c2nc(Oc3ccc(-c4nnco4)cc3)c3c4c(sc3n2)CCCC4)c1	none
Cc1c(C(=O)Nc2cccc(Cl)c2)oc2ccc(S(=O)(=O)N3CCC4(CC3)OCCO4)cc12	M1 agonist 3.6 (no result: JNK3 blocker, S1P3 agonist, S1P1 ag pot, Jurkat viability) | M1 agonist conf inactive | M4 ag counter inactive
Cc1ccc(-n2nc(C)c(C3C(C#N)=C(N)OC4=C3C(=O)CCC4)c2Cl)cc1 (stereo not drawn)	none
COc1ccc(CNC(=O)C(C)OC(=O)c2cccn2C)cc1 (stereo not drawn)	none
COC(=O)c1cccc(CSc2nnc(C)s2)c1	none
COC(=O)c1cc(-c2ccccc2)n(CC(=O)O)c1C	none
COc1ccc(OC)c(/C=c2\sc3nc(-c4cccs4)nn3c2=O)c1	M1 agonist 13 | M1 agonist conf 478 | M4 ag counter 556
Cc1c(C(=O)N2CCN(c3ccccc3F)CC2)sc2ncn(CC(=O)N3CCOCC3)c(=O)c12	M1 agonist 3.7 | M1 agonist conf inactive | M4 ag counter inconclusive
Cc1cc(C)c(NC(=O)C2CSCCS2)c(C)c1 (stereo not drawn)	none
CCOC(=O)Cc1csc(NC(=O)CSc2ncnc3c2cnn3-c2ccccc2Cl)n1	M1 agonist 11 | M1 agonist conf inactive | M4 ag counter inactive
COC(=O)C1CCN(c2nc3ccccc3nc2C(C#N)C(=O)OCC(C)C)CC1 (stereo not drawn)	none
Cc1cc(Br)ccc1NC(=O)CNC(=O)CN1C(=O)NC2(CCCCCC2)C1=O	none
O=c1nc(C(F)(F)F)nc2ccccn12	none (no result: S1P1 ag pot)
COc1ccc(Cl)cc1CN1CCN(c2nc(C)cc(C)c2C#N)CC1	M1 agonist 7.4 | M1 agonist conf inactive | M4 ag counter inactive
COC(=O)c1ccc(OCC2c3cc(OC)c(OC)cc3CCN2C(=O)C2CC2)cc1 (stereo not drawn)	M1 agonist 8.7 (no result: JNK3 blocker, S1P3 agonist, S1P1 ag pot, Jurkat viability) | M1 agonist conf -32 | M4 ag counter inactive
CCN(c1ccccc1)S(=O)(=O)c1ccc(F)cc1C	M1 agonist 15 | M1 agonist conf inconclusive | M4 ag counter inactive
COC(=O)c1ccc(NC2=CC(=O)CC(C)(C)C2)cc1	none
O/N=C1/CCc2nonc2/C1=N/O	none
Cc1cc(NC(=O)C2COc3ccccc3O2)no1 (stereo not drawn)	none
O=C(CCSc1nc(-c2ccco2)cc(C(F)(F)F)n1)Nc1ccc2c(c1)OCO2	none (no result: S1P1 ag pot)
CCOC(=O)C(CC)n1cnc2c(cnn2-c2ccc(Cl)cc2)c1=O (stereo not drawn)	M1 agonist 55, M1 antagonist -6.2 | M1 agonist conf inactive | M4 ag counter inactive
Cc1cccc(N2C(=O)c3cccc4c(N(C)CCO)ccc(c34)C2=O)c1	M1 agonist 351, M1 antagonist -14 | M1 agonist conf 1544 | M4 ag counter 1425
CC(=O)c1c(C)[nH]c(C(=O)OCCCCN2C(=O)c3ccccc3C2=O)c1C	S1P1 ag pot 97, M1 agonist 6.4, Jurkat viability 67, M1 antagonist -2.4 | M1 agonist conf inactive | M4 ag counter -88
C/C(N)=C(/C#N)C(=O)CSc1nc2cc(Cl)ccc2s1	M1 agonist 5.1 | M1 agonist conf inactive | M4 ag counter inactive
CCOC(=O)c1oc2cccc(O)c2c1CN1CCOCC1	none
O=C(NCCc1ccc(Cl)cc1)c1cnc2n(c1=O)CCS2	M1 agonist -2.9 | M1 agonist conf inconclusive | M4 ag counter inactive
O=C(CCCc1ccccc1)N1CCc2ccccc21	none (no result: JNK3 blocker, S1P3 agonist, S1P1 ag pot, Jurkat viability)
CCC(C)(C)NC(=O)C(c1cccc(OC)c1)N(C(=O)c1ccn[nH]1)c1cccc(OC)c1 (stereo not drawn)	M1 agonist 12 | M1 agonist conf -24 | M4 ag counter -68
